Laboratory results: ChEMBL document CHEMBL1671784 (J Med Chem, 2011)
Active and inactive are the calls of the source.

Columns and labels:
Rattus norvegicus [1] = experiment: Antinociceptive activity in sc dosed Sprague-Dawley rat assessed as thermal-stimulus induced tail flick latency after 1 hrs; assay type: functional
[2] = Displacement of [3H]U69593 from kappa opioid receptor in guinea pig brain membrane by liquid scintillation counting; assay type: cell membranes, Cavia porcellus
Rattus norvegicus [3] = experiment: Antinociceptive activity in sc dosed Sprague-Dawley rat assessed as thermal-stimulus induced tail flick latency after 0.5 hrs; assay type: functional
Rattus norvegicus [4] = experiment: Antinociceptive activity in sc dosed Sprague-Dawley rat assessed as thermal-stimulus induced tail flick latency after 2 hrs; assay type: functional
Rattus norvegicus [5] = experiment: Antinociceptive activity in sc dosed Sprague-Dawley rat assessed as thermal-stimulus induced tail flick latency after 3 hrs; assay type: functional
[6] = molecular target: Kappa-type opioid receptor (Cavia porcellus, UniProt P41144); experiment: Displacement of [3H][Ile5,6]deltorphin 2 from delta opioid receptor in Sprague-Dawley rat brain membrane by liquid scintillation counting; assay type: cell membranes
Mu-type opioid receptor = Mu-type opioid receptor (Rattus norvegicus, UniProt P33535); experiment: Displacement of [3H]DAMGO from mu opioid receptor in Sprague-Dawley rat brain membrane by liquid scintillation counting; assay type: cell membranes
Rattus norvegicus [7] = experiment: Antinociceptive activity in Sprague-Dawley rat inflammatory model assessed as paw withdrawal latency at 170 nmol/kg, sc administered post carrageenan challenge; assay type: functional, organism-based
Outline: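 Male Sprague-Dawley rats (250 g), unanesthetized; unilateral inflammation from 100 μL 1% carrageenan into the right hindpaw plantar surface. At 3 h post-carrageenan, compound given sc in 0.9% saline (100 μL); saline controls; 4–7 rats per group. Randall–Selitto paw pressure (blunt wedge piston, 48 g/s, 20 s cutoff) applied to the dorsal paw. Response is % change in withdrawal latency from the 3 h pre-drug value.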

Rattus norvegicus [8] = experiment: Antinociceptive activity in sc dosed Sprague-Dawley rat assessed as thermal-stimulus induced tail flick latency relative to morphine; assay type: functional
Rattus norvegicus [9] = species on record: Rattus norvegicus; conditions: Sprague-Dawley, at 426 nmol/kg
Rattus norvegicus [10] = species on record: Rattus norvegicus; conditions: Sprague-Dawley, at 426 nmol/kg; remark: listed apart in the source
Rattus norvegicus [11] = experiment: Antinociceptive activity in Sprague-Dawley rat inflammatory model assessed as paw withdrawal latency at 183 nmol/kg, sc administered post carrageenan challenge; assay type: functional, organism-based

Sequence of Mu-type opioid receptor (P33535 whole entry): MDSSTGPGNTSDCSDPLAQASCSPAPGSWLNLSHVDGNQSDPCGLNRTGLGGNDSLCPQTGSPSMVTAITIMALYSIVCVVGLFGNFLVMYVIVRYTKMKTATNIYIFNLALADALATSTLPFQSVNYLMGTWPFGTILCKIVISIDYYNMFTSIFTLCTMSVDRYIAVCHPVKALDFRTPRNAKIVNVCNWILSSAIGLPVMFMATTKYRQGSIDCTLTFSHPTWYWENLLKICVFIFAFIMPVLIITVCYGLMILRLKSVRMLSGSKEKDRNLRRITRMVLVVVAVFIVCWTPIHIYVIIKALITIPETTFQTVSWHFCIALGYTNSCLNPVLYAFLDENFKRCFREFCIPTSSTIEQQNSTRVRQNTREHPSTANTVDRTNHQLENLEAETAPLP
Sequence of Kappa-type opioid receptor (P41144 whole entry): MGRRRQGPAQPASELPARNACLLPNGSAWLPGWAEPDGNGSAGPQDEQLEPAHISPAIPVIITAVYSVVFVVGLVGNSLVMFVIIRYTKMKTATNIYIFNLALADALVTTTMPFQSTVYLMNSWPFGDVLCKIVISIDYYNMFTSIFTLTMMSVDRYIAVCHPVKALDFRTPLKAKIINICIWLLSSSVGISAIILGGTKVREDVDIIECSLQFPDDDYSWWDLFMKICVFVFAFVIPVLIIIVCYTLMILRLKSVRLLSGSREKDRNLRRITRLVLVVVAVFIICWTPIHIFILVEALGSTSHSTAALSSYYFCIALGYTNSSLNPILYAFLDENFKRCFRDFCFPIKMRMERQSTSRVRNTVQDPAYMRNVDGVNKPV

| SMILES | ED50 (Rattus norvegicus [1]) [µmol/kg] | Ki [2] [pM] | ED50 (Rattus norvegicus [3]) [µmol/kg] | ED50 (Rattus norvegicus [4]) [µmol/kg] | ED50 (Rattus norvegicus [5]) [µmol/kg] | Ki [6] [pM] | Ki (Mu-type opioid receptor) [pM] | Activity (Rattus norvegicus [7]) | fold change (FC) (Rattus norvegicus [8]) | inhibition (Rattus norvegicus [9]) | inhibition (Rattus norvegicus [10]) | Activity (Rattus norvegicus [11]) |
| --- | --- | --- | --- | --- | --- | --- | --- | --- | --- | --- | --- | --- |
| CC(C)(C)OC(=O)CN[C@@H]1CC[C@@]2(OCCCc3ccccc3)[C@H]3Cc4ccc(O)c5c4[C@@]2(CCN3CC2CC2)[C@H]1O5 | 0.0268 | 400 | 0.0338 | 0.0344 | 0.056 | 1770 | 1010 | – | – | – | – | – |
| CN1CC[C@]23c4c5ccc(O)c4O[C@H]2[C@@H](O)C=C[C@H]3[C@H]1C5 [MORPHINE] | 7.63 | – | 6.05 | 13.3 | – | – | – | – | – | – | – | – |
| CN1CC[C@]23c4c5ccc(O)c4O[C@H]2[C@H](NCC(=O)O)CC[C@@]3(OCCCc2ccccc2)[C@H]1C5 | – | – | – | – | – | – | – | Active | – | – | – | – |
| CN1CC[C@]23c4c5ccc(O)c4O[C@H]2[C@@H](NCC(=O)O)CC[C@@]3(OCCCc2ccccc2)[C@H]1C5 | – | – | – | – | – | – | – | Active | – | – | – | – |
| CN1CC[C@]23c4c5ccc(O)c4O[C@@]2(C)C(=O)CC[C@@]3(OCCCc2ccccc2)[C@H]1C5 | – | 140 | – | – | – | 540 | – | – | – | – | – | – |
| CN1CC[C@]23c4c5ccc(O)c4O[C@H]2[C@H](NCC(=O)OC(C)(C)C)CC[C@@]3(OCCCc2ccccc2)[C@H]1C5 | 0.0923 | 920 | 0.164 | 0.124 | 0.189 | 2020 | 1030 | – | 66 | – | – | – |
| CO[C@@]12CC[C@H](NCC(=O)O)[C@@H]3Oc4c(O)ccc5c4[C@@]31CCN(C)[C@@H]2C5 | 0.0585 | – | 0.137 | 0.143 | 0.437 | – | – | – | – | – | – | – |
| Cl.Cl.O=C(O)CN[C@H]1CC[C@@]2(OCCCc3ccccc3)[C@H]3Cc4ccc(O)c5c4[C@@]2(CCN3CC2CC2)[C@H]1O5 | 0.349 | 330 | 1.39 | 0.433 | 0.543 | 640 | 270 | – | 17 | – | – | – |
| Cl.Cl.O=C(O)CN[C@@H]1CC[C@@]2(OCCCc3ccccc3)[C@H]3Cc4ccc(O)c5c4[C@@]2(CCN3CC2CC2)[C@H]1O5 | 0.183 | 350 | 1.56 | 0.147 | – | 650 | 200 | – | 41 | – | – | – |
| C=CC[N+]1(C)CC[C@]23c4c5ccc(O)c4O[C@H]2C(=O)CC[C@@]3(O)[C@H]1C5 (stereo partly drawn) | – | – | – | – | – | – | – | – | – | Active | Active | – |
| CN1CC[C@]23c4c5ccc(O)c4O[C@H]2[C@@H](NCC(=O)OC(C)(C)C)CC[C@@]3(OCCCc2ccccc2)[C@H]1C5 | 0.0583 | 1010 | 0.0635 | 0.084 | 0.148 | 1260 | 1400 | – | 104 | – | – | – |
| CC(C)(C)OC(=O)CN[C@H]1CC[C@@]2(OCCCc3ccccc3)[C@H]3Cc4ccc(O)c5c4[C@@]2(CCN3CC2CC2)[C@H]1O5 | 0.348 | 1110 | 0.365 | 0.363 | 0.427 | 1490 | 1380 | – | 17 | – | – | – |
| CO[C@@]12CC[C@@H](NCC(=O)O)[C@@H]3Oc4c(O)ccc5c4[C@@]31CCN(C)[C@@H]2C5 | 0.029 | – | 0.0508 | 0.0433 | – | – | – | – | – | – | – | Active |
